Results: ChEMBL document CHEMBL4680081, “Synthesis, photophysical properties and biological evaluation of β-alkylaminoporphyrin for photodynamic therapy” (Bioorg Med Chem, 2016)
Calls of active or inactive are those of the source. No cut-off for these calls is given here.

Legend:
[1] = Dark toxicity in human HeLa cells assessed as reduction in cell viability after 24 hrs by MTT assay; assay type: cell-based
Outline: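 HeLa cells in DMEM with 10% FBS (37 °C, 5% CO2) were seeded at 2 × 10^4 cells/well and attached for 24 h. Compound at a range of final concentrations was taken up for 24 h in the dark, cells were washed with PBS and left unirradiated. MTT viability was read 24 h later as % survival normalised to no-drug cells. Triplicate experiments.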

[2] = Induction of singlet oxygen generation in DMF solution assessed as singlet oxygen quantum yield irradiated with 650 nanometer laser light by DPBF-based assay; assay type: functional
HeLa [3] = experiment: Phototoxicity against human HeLa cells assessed as reduction in cell viability preincubated for 24 hrs followed by irradiated with 16 J/cm2 of 650 nanometer laser light measured after 24 hrs by MTT assay; assay type: functional, cell-based; settings: light or radiation study
Outline: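 HeLa cells at 2 × 10^4 cells/well were attached for 24 h and given compound at a range of final concentrations for 24 h in the dark. After two PBS washes, cells were irradiated with a 650 nm Nd:YAG laser (doses 0–16 J/cm²). MTT viability was read 24 h later as % survival normalised to no-drug cells. Triplicate experiments.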

[4] = Emission property of the compound in DMSO assessed as stokes shift by fluorescence spectrophotometric method; assay type: physicochemical
Outline: (§1)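 Fluorescence spectra recorded on a spectrofluorometer with slits of 1 nm for excitation and 1 or 2 nm for emission.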

[5] = Emission property of the compound in DMSO assessed as maximum emission wavelength at 4 uM by fluorescence spectrophotometric method; assay type: physicochemical; outline: as §1
[6] = Absorption property of the compound in DMSO assessed as Q band wavelength molar absorption coefficient by UV-visible spectrophotometric method; assay type: physicochemical
Outline: (§2)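 UV–visible absorption spectra recorded in DMSO at concentrations 1, 2, 4, 6, 8, 10 µM, with the concentration dependence used to follow aggregation.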

HeLa [7] = experiment: Photodynamic antitumor activity against human HeLa cells xenografted in BALB/c nude mouse assessed as reduction in tumor volume at 5 mg/kg, iv followed by laser light irradiation at 100 J/cm2
[8] = Emission property of the compound in DMSO assessed as maximum excited state emission wavelength at 4 uM by fluorescence spectrophotometric method; assay type: physicochemical; outline: as §1
[9] = Absorption property of the compound in DMSO assessed as soret band absorption coefficient by UV-visible spectrophotometric method; assay type: physicochemical; outline: as §2
[10] = Absorption property of the compound in DMSO assessed as Q band molar attenuation coefficient by UV-visible spectrophotometric method; assay type: physicochemical; outline: as §2
[11] = Drug localization in nuclear membrane of human HeLa cells at 5 uM incubated for 4 hrs in dark by Hoechst 33342 staining based confocal fluorescence microscopy; assay type: ADME, cell membranes
Outline: (§3)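 HeLa cells at 1 × 10^5 cells/mL on poly-L-lysine coverslips for 24 h, then 5 µM drug for 4 h in the dark at 37 °C. Nuclei were stained with Hoechst 33342 for 10 min at 37 °C, and cells fixed in 4% paraformaldehyde at 4 °C for 30 min. Confocal imaging: drug excited at 417 nm, emission 600–700 nm; Hoechst excited at 350 nm, emission 450–500 nm.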

[12] = Absorption property of the compound in DMSO assessed as soret band wavelength molar absorption coefficient by UV-visible spectrophotometric method; assay type: physicochemical; outline: as §2
[13] = Drug localization in cytoplasm of human HeLa cells at 5 uM incubated for 4 hrs in dark by Hoechst 33342 staining based confocal fluorescence microscopy; assay type: ADME, subcellular; outline: as §3
[14] = Absorption property of the compound in DMSO assessed as Q band maximum absorption wavelength by UV-visible spectrophotometric method; assay type: physicochemical; outline: as §2
[15] = Absorption property of the compound in DMSO assessed as Q band absorption coefficient by UV-visible spectrophotometric method; assay type: physicochemical; outline: as §2
[16] = Absorption property of the compound in DMSO assessed as soret band maximum absorption wavelength by UV-visible spectrophotometric method; assay type: physicochemical; outline: as §2

Row | Activity [4] [nm] | Activity [5] [nm] | Activity [6] [nm] | Activity [8] [nm] | Activity [9] | Activity [10] | Drug uptake [11] | Activity [12] [nm] | Drug uptake [13] | Activity [14] [nm] | Activity [15] | Activity [16] [nm] | SMILES | IC50 at 24 h [1] [µM] | Activity [2] | IC50 (HeLa [3]) [µM] | Activity (HeLa [7])
1 | 19 | 669 | 650 | 412 | 8.32 10^4/M/cm | 0.16 10^4/M/cm | – | 524 | – | 596 | 0.27 10^4/M/cm | 412 | C1=Cc2nc1c(-c1ccccc1)c1ccc([nH]1)c(-c1ccccc1)c1nc(c(-c3ccccc3)c3ccc([nH]3)c2-c2ccccc2)C(N2CCCCC2)=C1 | 110 | 0.19 | 5.56 | –
2 | 1 | 665 | 664 | 412 | 14.53 10^4/M/cm | 0.25 10^4/M/cm | – | 528 | – | 601 | 0.44 10^4/M/cm | 412 | C1=Cc2nc1c(-c1ccccc1)c1ccc([nH]1)c(-c1ccccc1)c1nc(c(-c3ccccc3)c3ccc([nH]3)c2-c2ccccc2)C(N2CCCC2)=C1 | 172 | 0.43 | 4.56 | –
3 | 13 | 663 | 650 | 417 | 16.08 10^4/M/cm | 0.56 10^4/M/cm | – | 522 | – | 596 | 0.69 10^4/M/cm | 417 | C1=Cc2nc1c(-c1ccccc1)c1ccc([nH]1)c(-c1ccccc1)c1nc(c(-c3ccccc3)c3ccc([nH]3)c2-c2ccccc2)C(N2CCOCC2)=C1 | 93.4 | 0.25 | 5.06 | –

Further lines, the molecule ahead of its results:

Row | SMILES | Activity [4] [nm] | Activity [5] [nm] | Activity [6] [nm] | Activity [8] [nm] | Activity [9] | Activity [10] | Drug uptake [11] | Activity [12] [nm] | Drug uptake [13] | Activity [14] [nm] | Activity [15] | Activity [16] [nm] | IC50 at 24 h [1] [µM] | Activity [2] | IC50 (HeLa [3]) [µM] | Activity (HeLa [7])
4 | COC(C)c1c(C)c2cc3nc(cc4[nH]c(cc5nc(cc1[nH]2)C(C)=C5C(C)O)c(C)c4CCC(=O)O)C(CCC(=O)O)=C3C (centres undefined) | – | – | – | – | – | – | – | – | – | – | – | – | 345 | 0.18 | 9.46 | –
5 | COc1ccc(-c2c3nc(c(-c4ccc(OC)cc4)c4ccc([nH]4)c(-c4ccc(OC)cc4)c4nc(c(-c5ccc(OC)cc5)c5ccc2[nH]5)C=C4N2CCCC2)C=C3)cc1 | 15 | 683 | 668 | 417 | 13.43 10^4/M/cm | 0.54 10^4/M/cm | Active | 535 | Active | 603 | 0.68 10^4/M/cm | 417 | 387 | 0.56 | 4.38 | Active
6 | Cc1ccc(-c2c3nc(c(-c4ccc(C)cc4)c4ccc([nH]4)c(-c4ccc(C)cc4)c4nc(c(-c5ccc(C)cc5)c5ccc2[nH]5)C=C4N2CCCC2)C=C3)cc1 | 4 | 671 | 666 | 414 | 16.52 10^4/M/cm | 0.34 10^4/M/cm | – | 531 | – | 602 | 0.58 10^4/M/cm | 414 | 280 | 0.54 | 5.33 | –
7 | Clc1ccc(-c2c3nc(c(-c4ccc(Cl)cc4)c4ccc([nH]4)c(-c4ccc(Cl)cc4)c4nc(c(-c5ccc(Cl)cc5)c5ccc2[nH]5)C=C4N2CCCC2)C=C3)cc1 | 17 | 665 | 648 | 412 | 14.75 10^4/M/cm | 0.67 10^4/M/cm | – | 521 | – | 594 | 0.73 10^4/M/cm | 412 | 81.6 | 0.2 | 6.43 | –
